Measured values reported in paper PMC2917810 (Chemical biology & drug design, 2008).
Where two headings read alike, the source gives them in different places. Positions of bridges follow the written chain, without caps; N, C: chain ends. Residues, ends and D or L forms follow the SMILES beside them.

Assays:
RGS4Δ51N = biological target: T1, RGS4Δ51N (Homo sapiens, UniProt P49798); assay: Single turnover RGS-stimulated Gαo GTPase; assay type: biochemical; settings: for activity on RGS4 GAP activity: single turnover GAP assay, RGS4Δ51N 75–125 nM; for inhibition of RGS4 activity (rate of RGS stimulated Gαo GTP hydrolysis): purified proteins, mean ± S.E.M., n ≥3, SEM
T1 sequence (P49798 52-205 limits assumed): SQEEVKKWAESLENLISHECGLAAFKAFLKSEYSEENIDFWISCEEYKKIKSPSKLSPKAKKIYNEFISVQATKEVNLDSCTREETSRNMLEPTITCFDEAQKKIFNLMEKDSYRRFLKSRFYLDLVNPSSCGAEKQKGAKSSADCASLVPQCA
Method in brief: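 Single-turnover GTP hydrolysis by purified rat His6-Gαo with γ[32P]GTP, stimulated by human MBP-His6-RGS4Δ51N (75–125 nM). Soluble disulfide-cyclized peptides (≥95% pure) were tested at 50 μM, or lower where solubility limited. Rates came from time courses, reported as percent decrease in the RGS-stimulated rate; IC50 estimated from these single-concentration inhibitions. Mean ± S.E.M., n ≥3; t-test.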

[1] = Solubility and aggregation of soluble peptides; assay type: physicochemical
RGS4 [2] = settings: membrane based steady state GTPase assay; cited from earlier work
RGS4 [3] = settings: cited from earlier work
RGS7box = assay: Single turnover GAP assay, RGS7; assay type: biochemical, human; settings: RGS7box 500 nM
Method in brief: (§1)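 Single-turnover GTP hydrolysis by purified rat His6-Gαo with γ[32P]GTP, with or without RGS. The RGS proteins were human MBP-His6 constructs, purified on amylose then Ni-NTA: full-length RGS16 at 1.5 μM, RGS19Δ11C at 200 nM, and the RGS7 RGS domain (nucleotides 915–1359) at 500 nM. Test peptides were soluble, cyclized, and ≥95% pure.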

RGS16 = assay: Single turnover GAP assay, RGS16; assay type: biochemical, human; settings: RGS16 1.5 μM
Method in brief: as §1

RGS4Δ51N-Alexa Fluor 532 = assay: FACScan flow cytometry binding of bead-bound peptides; set-up: species or system human; settings: peptides on beads, 25 nM RGS4Δ51N-Alexa Fluor 532
Method in brief: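 Hit peptides resynthesized and disulfide-cyclized on 20 μm TentaGel beads; about 5 × 10^3 beads per sample (at most 5 nmoles peptide) washed, then incubated with RGS4Δ51N-Alexa Fluor 532 for at least 15 min at room temperature, protected from light. FACScan gated on acetylated TentaGel control beads, no compensation; their signal subtracted as background. Duplicates; one-way ANOVA with Bonferroni post-test.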

## 2nl: free N-terminal linear version of peptide 2 (H-GTCFGTCW-NH2; cysteine pairing not given here)
RGS4Δ51N
  activity on RGS4 GAP activity: inactive

## KLc[CHGYC]H-NH2, S-S (disulfide) [compound 11]
[1]; not evaluated in GAP assay for this reason
  aggregation: signs of aggregation

## 4nd: free N-terminal, disulfide bridged version of hit 4 (H-KVCMGGCT-NH2; disulfide 3-7; SMILES CSCC[C@@H]1NC(=O)[C@@H](NC(=O)[C@@H](NC(=O)[C@@H](N)CCCCN)C(C)C)CSSC[C@@H](C(=O)N[C@H](C(N)=O)[C@@H](C)O)NC(=O)CNC(=O)CNC1=O)
RGS4Δ51N; 50 μM peptide in solution
  inhibition of RGS4 activity (rate of RGS stimulated Gαo GTP hydrolysis): 33 ± 16%

## Ac-Val-Lys-c[Cys-Thr-Gly-Ile-Cys]-Glu-NH2, S-S (disulfide) [YJ34, reference compound]
[1]
  solubility: limited by solubility
RGS4 [2]
  IC50: 26 µM

## Ac-Val-Lys-c[Cys-Thr-Ser-Ile-Cys]-Glu-NH2, S-S (disulfide) [BR2]
RGS4 [3]
  activity as RGS4 inhibitor: inactive

## C[C@@H](O)[C@@H]1NC(=O)CNC(=O)[C@H](Cc2ccccc2)NC(=O)[C@@H](NC(=O)[C@@H](NC(=O)CN)[C@@H](C)O)CSSC[C@@H](C(=O)N[C@@H](Cc2c[nH]c3ccccc23)C(N)=O)NC1=O [2nd, Gly-Thr-c[Cys-Phe-Gly-Thr-Cys]-Trp-NH2, S-S] (H-GTCFGTCW-NH2; disulfide 3-7)
RGS4Δ51N
  IC50: ~50 µM
RGS4Δ51N; 50 μM peptide in solution
  inhibition of RGS4 activity (rate of RGS stimulated Gαo GTP hydrolysis): 48 ± 7%
RGS7box
  activity against RGS7: inactive
RGS16
  activity against RGS16: inactive

## 14nd: free N-terminal, disulfide bridged version of hit 14 (H-KHCYGFCK-NH2; disulfide 3-7; SMILES NCCCC[C@H](NC(=O)[C@@H]1CSSC[C@H](NC(=O)[C@H](Cc2c[nH]cn2)NC(=O)[C@@H](N)CCCCN)C(=O)N[C@@H](Cc2ccc(O)cc2)C(=O)NCC(=O)N[C@@H](Cc2ccccc2)C(=O)N1)C(N)=O)
[1]; could not be tested at 50 μM in GAP assay, solubility verified by HPLC
  solubility: limited by solubility

## 1nd: free N-terminal, disulfide bridged version of hit 1 (H-YNCQGECE-NH2; disulfide 3-7; SMILES NC(=O)CC[C@@H]1NC(=O)[C@@H](NC(=O)[C@H](CC(N)=O)NC(=O)[C@@H](N)Cc2ccc(O)cc2)CSSC[C@@H](C(=O)N[C@@H](CCC(=O)O)C(N)=O)NC(=O)[C@H](CCC(=O)O)NC(=O)CNC1=O)
RGS4Δ51N; 50 μM peptide in solution
  inhibition of RGS4 activity (rate of RGS stimulated Gαo GTP hydrolysis): 33 ± 15%

## KVc[CMGGC]T-NH2, S-S (disulfide) [compound 4]
RGS4Δ51N-Alexa Fluor 532
  binding to RGS4Δ51N in FACScan assay: bound RGS4 so well
RGS4Δ51N
  activity on RGS4 GAP activity: little effect

## 2al: acetylated linear version of peptide 2 (Ac-GTCFGTCW-NH2; cysteine pairing not given here)
RGS4Δ51N
  activity on RGS4 GAP activity: inactive

## CC(=O)NCC(=O)N[C@H](C(=O)N[C@H]1CSSC[C@@H](C(=O)N[C@@H](Cc2c[nH]c3ccccc23)C(N)=O)NC(=O)[C@H]([C@@H](C)O)NC(=O)CNC(=O)[C@H](Cc2ccccc2)NC1=O)[C@@H](C)O [2ad, Ac-Gly-Thr-c[Cys-Phe-Gly-Thr-Cys]-Trp-NH2, S-S] (Ac-GTCFGTCW-NH2; disulfide 3-7)
RGS4Δ51N
  IC50: ~50 µM
RGS4Δ51N; 25 μM peptide (limited by solubility)
  inhibition of RGS4 activity (rate of RGS stimulated Gαo GTP hydrolysis): 30 ± 12%
RGS7box
  activity against RGS7: inactive
RGS16
  activity against RGS16: inactive
[1]
  solubility: limited by solubility

## Ac-Val-Lys-[Cys-Thr-Gly-Phe-Cys]-Glu-NH2, S-S (disulfide) [peptide 20 in Roof et al]
RGS4 [3]; at 100 μM
  inhibited RGS4 GAP activity: ~40%
